This is an account of results in PMC8569940 (European journal of medicinal chemistry, 2020).

For one data set, the target named is MAPK10 (Homo sapiens, UniProt P53779). The data set is described as follows: Enzyme inhibition MAPK10. Format: biochemical. The note with it: tested at 100 μM.
For a further data set, the system named is Kunming mice. The data set is described as follows: Acute toxicity study, single intraperitoneal dose. It counts as in vivo. In outline:
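Kunming mice, four groups of 8 (half male, half female), each given one intraperitoneal injection of test compound at 10, 20 or 40 mg/kg or vehicle. Mortality and clinical signs in eyes, skin and fur recorded. Body weights measured daily after treatment. Mice dissected to check for ascites and liver volume.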

The next data set has as its target T1, AURKA (Homo sapiens, UniProt O14965).
T1 sequence (O14965 1-403): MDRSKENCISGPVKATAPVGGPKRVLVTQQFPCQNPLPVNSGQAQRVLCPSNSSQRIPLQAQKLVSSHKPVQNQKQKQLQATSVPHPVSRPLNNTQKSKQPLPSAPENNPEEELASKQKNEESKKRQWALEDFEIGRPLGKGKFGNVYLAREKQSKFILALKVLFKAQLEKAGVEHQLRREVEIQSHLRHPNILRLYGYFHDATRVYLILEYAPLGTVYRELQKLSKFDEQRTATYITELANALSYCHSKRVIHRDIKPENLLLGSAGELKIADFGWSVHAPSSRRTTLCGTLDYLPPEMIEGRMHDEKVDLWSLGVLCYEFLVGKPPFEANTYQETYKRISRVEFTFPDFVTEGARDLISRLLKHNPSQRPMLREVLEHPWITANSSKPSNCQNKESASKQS
The experiment in a line: Enzyme inhibition AURKA. It counts as biochemical. The note with it: tested at 100 μM.

A further data set deals with 4T1 tumor. The data set is described as follows: In vivo antitumor effect, orthotopic 4T1 tumor-bearing mice. The note with it: 2 mg/kg, in comparison with the control group.
The test system of the next data set is MDA-MB-231 cells. The data set is described as follows: Apoptosis detection assay. It counts as cell-based, human. In outline: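 MDA-MB-231 cells seeded at 5 × 10^5 cells/mL in six-well plates. Treated with test compound at different concentrations for 24 h (48 h per results text); combretastatin A4 as positive control. Cells trypsinised, washed twice in cold PBS, resuspended in binding buffer, then stained with annexin V-FITC 15 min at room temperature. PI added for a further 15 min in the dark. Read by flow cytometry.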

Another data set addresses JAK2 (Homo sapiens, UniProt O60674). The experiment in a line: Enzyme inhibition JAK2. It counts as biochemical.
[1] abbreviates: female mice, highest dose group (40 mg/kg).

JAK2, sequence (O60674 whole entry): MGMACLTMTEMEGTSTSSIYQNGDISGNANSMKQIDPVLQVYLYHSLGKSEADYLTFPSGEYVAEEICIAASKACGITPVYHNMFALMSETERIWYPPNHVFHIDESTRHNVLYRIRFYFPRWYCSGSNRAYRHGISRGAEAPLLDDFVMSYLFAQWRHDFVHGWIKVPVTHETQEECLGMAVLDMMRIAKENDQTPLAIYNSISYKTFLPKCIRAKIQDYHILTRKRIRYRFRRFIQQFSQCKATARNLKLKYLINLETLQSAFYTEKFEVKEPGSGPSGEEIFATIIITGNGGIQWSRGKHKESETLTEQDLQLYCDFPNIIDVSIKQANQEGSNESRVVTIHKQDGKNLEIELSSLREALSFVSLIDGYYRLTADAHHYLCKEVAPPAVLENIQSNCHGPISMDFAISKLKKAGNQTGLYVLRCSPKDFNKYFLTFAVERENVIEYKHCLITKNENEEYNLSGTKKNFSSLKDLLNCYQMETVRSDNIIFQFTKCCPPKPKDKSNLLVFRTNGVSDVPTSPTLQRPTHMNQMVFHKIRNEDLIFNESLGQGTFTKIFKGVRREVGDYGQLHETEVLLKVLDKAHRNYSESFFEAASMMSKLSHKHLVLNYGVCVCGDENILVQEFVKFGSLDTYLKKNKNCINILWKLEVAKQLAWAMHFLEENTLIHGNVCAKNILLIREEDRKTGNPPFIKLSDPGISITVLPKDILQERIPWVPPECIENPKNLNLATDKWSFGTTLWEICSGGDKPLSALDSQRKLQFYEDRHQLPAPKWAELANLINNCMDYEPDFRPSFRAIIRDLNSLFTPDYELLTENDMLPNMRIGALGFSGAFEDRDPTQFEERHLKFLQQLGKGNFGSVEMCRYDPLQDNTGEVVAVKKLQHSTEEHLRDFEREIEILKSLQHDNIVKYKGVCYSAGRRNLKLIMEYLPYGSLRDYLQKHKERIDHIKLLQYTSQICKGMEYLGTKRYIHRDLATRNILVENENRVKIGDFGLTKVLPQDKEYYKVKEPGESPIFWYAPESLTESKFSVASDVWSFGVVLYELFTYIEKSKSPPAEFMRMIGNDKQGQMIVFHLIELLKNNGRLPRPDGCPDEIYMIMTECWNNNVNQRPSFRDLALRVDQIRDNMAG
MAPK10, sequence (P53779 whole entry): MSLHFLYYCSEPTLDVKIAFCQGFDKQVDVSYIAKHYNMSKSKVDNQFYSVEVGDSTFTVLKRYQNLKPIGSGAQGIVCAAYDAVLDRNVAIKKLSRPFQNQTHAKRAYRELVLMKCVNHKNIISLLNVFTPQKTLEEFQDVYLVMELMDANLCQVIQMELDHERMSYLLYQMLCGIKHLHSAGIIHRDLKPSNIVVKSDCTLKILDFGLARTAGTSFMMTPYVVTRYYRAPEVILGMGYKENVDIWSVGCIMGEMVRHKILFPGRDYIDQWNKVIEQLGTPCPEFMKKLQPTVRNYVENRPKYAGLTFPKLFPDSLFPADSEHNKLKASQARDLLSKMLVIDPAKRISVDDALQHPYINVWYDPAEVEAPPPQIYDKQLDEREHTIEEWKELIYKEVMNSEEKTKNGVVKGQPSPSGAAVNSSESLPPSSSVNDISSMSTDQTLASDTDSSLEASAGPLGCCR

As to `O=C1C=CC2(C=C1)OCC(=O)N2c1nc(-c2cccc3ccccc23)nn1-c1ccccc1` [Compound 6a, 4-(3-(Naphthalen-1-yl)-1-phenyl-1H-1,2,4-triazol-5-yl)-1-oxa-4-azaspiro[4.5] deca-6,9-diene-3,8-dione], the “effect on MAPK10” value on MAPK10 is “did not have any significant effect”. The “toxicity to the major organ in mice” value with Kunming mice (20 mg/kg) is “no apparent toxicity”. The “clinical signs in the eyes, skin, and fur” value in the data set with Kunming mice (40 mg/kg) was “no remarkable clinical signs”. Further, in the data set on Kunming mice (setting [1]), the ascites at dissection entry is recorded as “Ascites were detected” and the “liver volume at dissection” value is on record as “decreased liver volume”. Further, in the data set on Kunming mice (highest dose group (40 mg/kg)), the gain of bodyweight result is given as “lower than the other three groups”. For the same compound, the mortality entry in the data set with Kunming mice (single dose 10, 20, 40 mg/kg i.p.) is on record as “No mortality occurred”. Moreover, the “effect on AURKA” value at AURKA is recorded as “did not have any significant effect”. Also, the “size of the spleen and liver” value with 4T1 tumor is listed as “enlarged”. Further, in the data set on MDA-MB-231 cells (MDA-MB-231, 1 μM), the “early and late apoptosis” value was “induced both early and late apoptosis”. In the data set with MDA-MB-231 cells (MDA-MB-231, 48 h of treatment), the “induction of cell apoptosis” value was “induce cell apoptosis in a dose-dependent manner”. At JAK2, the “inhibition on the Janus kinases 2” value was “weak inhibition”. Also, the IC50 (in general, the concentration needed to halve the response being measured) at JAK2 (Inhibitory effect (IC50) JAK2 Repeat 1, Repeat 1) was 41.3 µM. Further, at JAK2 (Inhibitory effect (IC50) JAK2 Repeat 2, Repeat 2), the IC50 turned out to be 76.6 µM.
